Columns and labels:
Adenosine receptor A2b = target: T1, Adenosine receptor A2b (Homo sapiens, UniProt P29275); assay: Displacement of [3H]DPCPX from human adenosine A2B receptor expressed in HEK293 cell membranes after 30 mins
T1 sequence (P29275 whole entry): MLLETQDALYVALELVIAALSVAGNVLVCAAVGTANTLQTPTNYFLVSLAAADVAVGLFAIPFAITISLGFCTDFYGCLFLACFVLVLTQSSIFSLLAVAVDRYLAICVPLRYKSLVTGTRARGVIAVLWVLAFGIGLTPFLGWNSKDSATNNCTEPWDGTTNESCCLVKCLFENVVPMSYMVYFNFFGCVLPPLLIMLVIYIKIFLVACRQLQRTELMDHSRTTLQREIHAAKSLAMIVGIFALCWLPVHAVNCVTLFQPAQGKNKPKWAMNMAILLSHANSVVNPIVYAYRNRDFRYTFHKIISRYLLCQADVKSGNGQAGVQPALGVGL

[1] = target: T2, Adenosine receptor A1 (Homo sapiens) (UniProt P30542); assay: Displacement of [3H]DPCPX from human adenosine A1 receptor expressed in CHO cell membranes at 1 uM after 60 mins
T2 sequence (whole entry): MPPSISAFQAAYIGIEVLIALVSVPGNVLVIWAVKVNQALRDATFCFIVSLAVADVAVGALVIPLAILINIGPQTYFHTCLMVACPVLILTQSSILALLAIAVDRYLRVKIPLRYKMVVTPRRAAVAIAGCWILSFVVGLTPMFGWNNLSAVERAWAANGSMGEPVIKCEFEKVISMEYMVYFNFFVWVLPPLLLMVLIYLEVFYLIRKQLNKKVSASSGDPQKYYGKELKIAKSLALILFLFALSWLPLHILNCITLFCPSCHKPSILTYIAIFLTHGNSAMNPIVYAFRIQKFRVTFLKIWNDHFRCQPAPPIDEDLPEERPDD
How it was run: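 Membranes from CHO cells expressing human A1 receptor, labelled with 2 nM [3H]DPCPX. Nonspecific binding defined with 10 μM R-PIA. Incubated 25 °C, 60 min. Percent inhibition of specific binding at 1 μM, average of n = 2.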

[2] = target: Adenosine receptor A2a (Homo sapiens) (UniProt P29274); assay: Displacement of [3H]4-(2-[7-amino-2-(2-furyl)[1,2,4]triazolo[2,3-a][1,3,5]triazin-5-ylamino]ethyl)phenol from human adenosine A2A receptor expressed in human Hela cell membranes at 1 uM after 30 mins
Sequence of Adenosine receptor A2a (Homo sapiens) (P29274 whole entry): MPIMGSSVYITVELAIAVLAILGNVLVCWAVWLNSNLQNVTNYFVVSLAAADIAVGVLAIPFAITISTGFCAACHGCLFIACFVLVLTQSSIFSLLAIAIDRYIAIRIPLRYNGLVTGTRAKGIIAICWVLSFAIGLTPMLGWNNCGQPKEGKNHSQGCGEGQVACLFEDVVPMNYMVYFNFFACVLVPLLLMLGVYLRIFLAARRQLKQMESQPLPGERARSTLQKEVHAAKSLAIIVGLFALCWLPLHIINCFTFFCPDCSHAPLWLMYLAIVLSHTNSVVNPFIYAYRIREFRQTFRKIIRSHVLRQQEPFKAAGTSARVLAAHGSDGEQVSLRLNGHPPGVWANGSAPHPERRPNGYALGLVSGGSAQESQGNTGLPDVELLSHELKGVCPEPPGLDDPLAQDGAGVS
How it was run: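 Membranes from HeLa cells expressing human A2A receptor, labelled with 3 nM radioligand. Nonspecific binding defined with 50 μM NECA. Incubated 25 °C, 30 min. Percent inhibition of specific binding at 1 μM, average of n = 2.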

[3] = target: T3, Adenosine receptor A3 (Homo sapiens) (UniProt P0DMS8); assay: Displacement of [3H]NECA from human adenosine A3 receptor expressed in human Hela cell membranes at 1 uM after 180 mins
T3 sequence (whole entry): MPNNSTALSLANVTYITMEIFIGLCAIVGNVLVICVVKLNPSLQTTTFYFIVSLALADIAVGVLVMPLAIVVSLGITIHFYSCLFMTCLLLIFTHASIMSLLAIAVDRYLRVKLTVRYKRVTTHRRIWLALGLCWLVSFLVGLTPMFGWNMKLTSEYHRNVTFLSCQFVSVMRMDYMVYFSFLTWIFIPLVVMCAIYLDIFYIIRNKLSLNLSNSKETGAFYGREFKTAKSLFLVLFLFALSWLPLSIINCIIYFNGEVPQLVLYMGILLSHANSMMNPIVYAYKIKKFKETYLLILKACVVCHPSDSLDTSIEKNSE
How it was run: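 Membranes from HeLa cells expressing human A3 receptor, labelled with 30 nM [3H]NECA. Nonspecific binding defined with 100 μM R-PIA. Incubated 25 °C, 180 min. Percent inhibition of specific binding at 1 μM, average of n = 2.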

[4] = target: T4, Adenosine receptor A2b (Homo sapiens) (UniProt P29275); assay: Displacement of [3H]DPCPX from human adenosine A2B receptor expressed in HEK293 cell membranes at 1 uM after 30 mins
T4 sequence (whole entry): T1 sequence (P29275 whole entry)
How it was run: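 HEK-293 membranes expressing human A2B receptor, labelled with 35 nM [3H]DPCPX. Nonspecific binding with 400 μM NECA. 25 °C, 30 min. Percent inhibition of specific binding at 1 μM, average of n = 2.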

[5] = target: T4, Adenosine receptor A2b (Homo sapiens); assay: Antagonist activity at human adenosine A2B receptor expressed in HEK293 cell […] assessed as inhibition of NECA-stimulated cAMP accumulation preincubated for 15 mins followed by NECA stimulation for 15 mins by enzyme immunoassay; assay type: functional, cell-based
How it was run: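 Whole HEK-293 cells transfected with human A2B receptor, grown at 37 °C, 5% CO2 in EMEM F-12 with 10% FCS and 1% L-glutamine. Washed, then preincubated 15 min at 37 °C in EMEM-F12/25 mM HEPES pH 7.4 with 30 μM rolipram plus test compound. Stimulated with 10 μM NECA for 15 min. Lysed, intracellular cAMP read by enzyme immunoassay at 450 nm. KB derived from IC50 by the Leff and Dougall method. n = 3, each in duplicate.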

Compound `CC1=C(C(=O)OC(C)C)[C@@H](c2ccco2)N/C(=N/C#N)N1` has a Ki (Adenosine receptor A2b) of 15.1 nM, an inhibition [1] of 2% and an inhibition [2] of 4%. The inhibition [3] was 4%.
In the case of `CC1=C(C(=O)OC(C)C)C(C2CCCC2)NC(=O)N1` (stereo unspecified), the inhibition [1] is reported as 1%, the inhibition [2] is reported as 1% and the inhibition [4] is reported as 3%. The inhibition [3] was 7%.
`CC1=C(C(=O)OC(C)C)C(c2ccccc2)NC(=O)N1` (stereo unspecified) gave an inhibition [1] of 2%, an inhibition [2] of 1% and an inhibition [4] of 2%. It also gave an inhibition [3] of 2%.
Work on `CC1=C(C(=O)OC(C)C)C(c2ccco2)NC(=O)N1` (stereo unspecified) yielded an inhibition [1] of 20%, an inhibition [2] of 30% and an inhibition [3] of 1%.
Compound `CC1=C(C(=O)OC(C)C)C(c2ccsc2)NC(=O)N1` (stereo unspecified) has an inhibition [3] of 1%.
Work on `CC1=C(C(=O)OC(C)C)[C@H](c2ccco2)N/C(=N/C#N)N1` yielded an inhibition [1] of 18%, an inhibition [2] of 10% and an inhibition [4] of 23%. The inhibition [3] was 1%.
In the case of `CCOC(=O)C1=C(C)NC(=O)NC1C1CCCC1` (stereo unspecified), the inhibition [1] is reported as 3%, the inhibition [2] is reported as 1% and the inhibition [4] is reported as 2%. The inhibition [3] was 18%.
`CCOC(=O)C1=C(C)NC(=O)NC1c1ccccc1` (stereo unspecified) gave an inhibition [1] of 1%, an inhibition [2] of 10% and an inhibition [4] of 2%. The inhibition [3] was 2%.
In the case of `CCOC(=O)C1=C(C)NC(=O)NC1c1ccco1` (stereo unspecified), the inhibition [1] is reported as 18% and the inhibition [2] is reported as 41%.
For `CCOC(=O)C1=C(C)NC(=O)NC1c1cccs1` (stereo unspecified), the inhibition [1] was 1%, the inhibition [4] was 44% and the inhibition [3] was 1%.
In the case of `CCOC(=O)C1=C(C)NC(=O)NC1c1ccoc1` (stereo unspecified), the inhibition [2] is reported as 39%.
`CCOC(=O)C1=C(C)NC(=O)NC1c1ccsc1` (stereo unspecified) gave an inhibition [1] of 22%, an inhibition [2] of 39% and an inhibition [3] of 24%.
Compound `CC1=C(C(=O)OC(C)C)C(c2ccco2)N/C(=N/C#N)N1` (racemic) has a Ki (Adenosine receptor A2b) of 24.3 nM, an inhibition [1] of 21% and an inhibition [2] of 19%. It also gave an inhibition [3] of 4% and a Kb [5] of 116 nM.
Work on `CCOC(=O)C1=C(C)N/C(=N\C#N)NC1c1ccoc1` (racemic) yielded a Ki (Adenosine receptor A2b) of 102 nM, an inhibition [1] of 28% and an inhibition [2] of 31%. It also gave an inhibition [3] of 14%.
Work on `CCOC(=O)C1=C(C)N/C(=N\C#N)NC1c1cccs1` (racemic) yielded a Ki (Adenosine receptor A2b) of 51 nM, an inhibition [1] of 26% and an inhibition [2] of 33%. For the same compound, the inhibition [3] was 3%.
With `CCOC(=O)C1=C(C)N/C(=N\C#N)NC1c1ccsc1` (racemic) the Ki (Adenosine receptor A2b) was 461 nM, the inhibition [1] was 29% and the inhibition [2] was 30%. For the same compound, the inhibition [3] was 23%.
For `CCOC(=O)C1=C(C)N/C(=N\C#N)NC1c1ccco1` (racemic), the Ki (Adenosine receptor A2b) was 900 nM, the inhibition [1] was 27% and the inhibition [2] was 20%. For the same compound, the inhibition [3] was 20%.
`CC1=C(C(=O)OC(C)C)C(c2cccs2)N/C(=N/C#N)N1` (racemic) gave a Ki (Adenosine receptor A2b) of 349 nM, an inhibition [1] of 31% and an inhibition [2] of 16%. It also gave an inhibition [3] of 27%.
Work on `CC1=C(C(=O)OC(C)C)C(c2ccoc2)N/C(=N/C#N)N1` (racemic) yielded a Ki (Adenosine receptor A2b) of 59.4 nM, an inhibition [1] of 34% and an inhibition [2] of 25%. For the same compound, the inhibition [3] was 41%.
Work on `CC1=C(C(=O)OC(C)C)C(c2ccsc2)N/C(=N/C#N)N1` (racemic) yielded a Ki (Adenosine receptor A2b) of 647 nM, an inhibition [1] of 11% and an inhibition [2] of 18%. For the same compound, the inhibition [3] was 13%.
Work on `CC1=C(C(=O)OC(C)C)C(C2CCCC2)N/C(=N/C#N)N1` (racemic) yielded an inhibition [1] of 3%, an inhibition [2] of 5% and an inhibition [4] of 11%. The inhibition [3] was 3%.
In the case of `CC1=C(C(=O)OC(C)C)C(c2ccccc2)N/C(=N/C#N)N1` (racemic), the inhibition [1] is reported as 20%, the inhibition [2] is reported as 12% and the inhibition [4] is reported as 32%. The inhibition [3] was 6%.
Work on `CCOC(=O)C1=C(C)N/C(=N\C#N)NC1C1CCCC1` (racemic) yielded an inhibition [1] of 11%, an inhibition [2] of 10% and an inhibition [4] of 19%. It also gave an inhibition [3] of 4%.
Compound `CCOC(=O)C1=C(C)N/C(=N\C#N)NC1c1ccccc1` (racemic) has an inhibition [1] of 18%, an inhibition [2] of 13% and an inhibition [4] of 25%. The inhibition [3] was 13%.

— ChEMBL document CHEMBL4049429, “Enantiospecific Recognition at the A2B Adenosine Receptor by Alkyl 2-Cyanoimino-4-substituted-6-methyl-1,2,3,4-tetrahydropyrimidine-5-carboxylates” (J Med Chem, 2017)
